Most compounds without a hit are left out; they make up all but 4% or so of the library.
FGF22 binding: binders of human FGF22 protein, primary screen, FGF22 synaptogenesis inhibitor project, biophysical, thermal shift, single point; activity (Tm shift, normalised), % at 9.99 µM; AID 651658, 2012; Fibroblast growth factor 22 (Homo sapiens), Q9HCT0; 1.5% of 340,000 active; recombinant FGF22 thermal shift, SYPRO orange fluorescence; percent of sucrose octasulfate shift, DMSO zero;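 active = mean Tm shift, scaled 0 neutral to 100 positive control, at about 1.3% or above, every replicate too, limit read from the data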
Target sequence (Q9HCT0 whole entry, looked up): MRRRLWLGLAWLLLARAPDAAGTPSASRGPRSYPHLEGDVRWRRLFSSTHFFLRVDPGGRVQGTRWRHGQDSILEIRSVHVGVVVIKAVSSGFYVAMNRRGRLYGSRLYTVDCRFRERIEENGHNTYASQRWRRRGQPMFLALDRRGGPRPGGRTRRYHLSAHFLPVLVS
SIRT5 block: SIRT5 desuccinylase inhibitors, primary screen, biochemical, fluorescence imaging, single point, set 5; NAD-dependent protein deacylase sirtuin-5, mitochondrial (Homo sapiens), Q9NXA8; inhibition, % at 15 µM; Purified SirT5, succinyl-peptide AMC, trypsin-coupled fluorescence; 1.1% of 330,000 active; AID 652115, 2013; in the data active = inhibition above about 15%
Target sequence (Q9NXA8 whole entry, looked up): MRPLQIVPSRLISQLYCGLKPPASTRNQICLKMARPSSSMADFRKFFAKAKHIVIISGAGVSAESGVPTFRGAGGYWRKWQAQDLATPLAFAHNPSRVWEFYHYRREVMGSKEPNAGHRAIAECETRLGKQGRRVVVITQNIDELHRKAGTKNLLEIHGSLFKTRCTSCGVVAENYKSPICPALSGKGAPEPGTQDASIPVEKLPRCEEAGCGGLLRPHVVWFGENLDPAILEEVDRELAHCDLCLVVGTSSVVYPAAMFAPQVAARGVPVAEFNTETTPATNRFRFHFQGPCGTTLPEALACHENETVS
C2C12 statin: suppressors of statin myotoxicity in C2C12 myotubes, primary screen, cell-based, single point, plate reader; 0.78% of 330,000 active; C2C12 myotubes + simvastatin, ATP luminescence, 48 h; scaled: DMSO 0, geranylgeraniol control 100; rescue of ATP level, % at 7.49 µM;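 active = mean ATP rescue above about 67%, or every replicate alone reaching that limit, limit read from the data, passing the limit was not always enough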;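 also: myotubes were challenged with 10 µM simvastatin during compound exposure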
Ecoli rRNA inh: reduced GFP signal of wild-type E. coli, primary screen, bacterial rRNA inhibitor project, GFP/RFP fluorescence, OD600, single point; AID 720706, 2013; 1.6% of 350,000 active; E. coli WT GFP vs humanized-ribosome RFP mutants, 24 h; active compounds read low; DMSO median 0, no signal -100; GFP signal change (wild-type ribosome), % (concentration not given with the values);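 active = significant combined selectivity score with lowered wild-type GFP, culture density cut under 30%, mutant RFP and density less affected; inactive = any of these conditions unmet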
FN deposition inh: inhibitors of fibronectin matrix deposition, primary screen, AH1F cells, Alexa488-fibronectin fluorescence, plate reader. 0.086% of 350,000 active. AID 743247, 2014. inhibition, % at 12.6 µM. AH1F fibroblasts, overnight;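 active = mean inhibition across replicates of 30% or more, regardless of how many single replicates reach that level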
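material = AH1F fibroblast monolayer depositing Alexa488-labelled fibronectin into matrix | amount = 10000 AH1F cells/well | buffer or medium = DMEM plus 2% serum, read in PBS | incubation = 1 h cell adhesion before compound, then overnight fibronectin incubation | detection = fluorescence at 485 nm excitation, 525 nm emission | evaluation = percent inhibition as loss of matrix-bound fibronectin fluorescence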
E-sel inducer: E-selectin induction in HUVECs, primary screen, imaging, HUVEC, immunofluorescence imaging, single point; P16581; 0.37% of 260,000 active; activation, % at 7.58 µM; AID 686992, 2013; normalized: neutral wells 0, TNF-alpha wells 100;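 active = mean E-selectin-positive cell signal at least 10% of the positive control, reached in at least 60% of replicates, without over 20% cell loss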
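Test system: HUVEC | Signal: Immunofluorescence imaging | Read-out: Percent E-selectin-positive cells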
Each line names hits and unclear results; the compound was inactive in the other large screens; ! = not active in a repeat.

CO[C@H]1CN(C)C(=O)c2cc(NC(=O)c3cccc(Oc4ccccc4)c3)ccc2OC[C@H](C)NC[C@@H]1C	none (no result: FGF22 binding, SIRT5 block)
O=C(C[C@@H]1CC[C@H](NC(=O)C2CCC2)[C@@H](CO)O1)NCc1ccncc1	none
CCCC#Cc1ccc2c(c1)O[C@@H](CN(C)C(=O)c1ccncc1)[C@@H](C)CN([C@H](C)CO)S2(=O)=O	none (no result: FN deposition inh)
O=C(CCc1nnc(CCCCc2ccccc2)o1)NCCn1cccn1	FGF22 binding 43 (no result: C2C12 statin)
COC(=O)[C@]12CCCCC=C1N(Cc1cccc3ccccc13)C(=O)[C@H](CC(=O)NCc1ccccc1)C2	none (no result: C2C12 statin)
CC(C)(Cc1ccc(O)cc1)NC(=O)CC(=O)N/N=C/c1ccc([N+](=O)[O-])cc1	Ecoli rRNA inh -17 (no result: E-sel inducer)
CC(Sc1ccsc1[N+](=O)[O-])C(=O)NCc1ccccc1 (stereo not given)	FGF22 binding 43 (no result: C2C12 statin, E-sel inducer)
COC(=O)C1CC(O)CN1C(=O)Nc1cccc(C(F)(F)F)c1 (stereo not given)	FGF22 binding 43
CC(C)NC(=O)N[C@@H]1CC[C@H](CCNS(=O)(=O)c2ccc(F)cc2)O[C@H]1CO	none (no result: FN deposition inh)
Cc1cnc(C(=O)NCCc2ccc(Cl)cc2)cn1	none (no result: FN deposition inh)
C[C@@H]1CN([C@H](C)CO)C(=O)c2cc(NS(=O)(=O)c3ccc(Cl)cc3)ccc2O[C@@H](C)CCCCO[C@@H]1CN(C)Cc1ccc2c(c1)OCO2	SIRT5 block 18.8! (no result: FGF22 binding, C2C12 statin, E-sel inducer)
CO[C@@H]1CN(C)C(=O)c2cc(NC(=O)Nc3cccc(Cl)c3)ccc2OC[C@@H](C)N(C)C[C@H]1C	none (no result: FGF22 binding, SIRT5 block)
O=C(C[C@@H]1CC[C@@H]2[C@H](COC[C@H](O)CN2Cc2ccc3c(c2)OCO3)O1)Nc1ccc(-c2ccccc2)cc1	SIRT5 block 15.2
CC1Sc2ccc(C(=O)Nc3ccccc3OC(F)F)cc2NC1=O (stereo not given)	Ecoli rRNA inh -20 (no result: FGF22 binding, C2C12 statin)
O=C1c2ccccc2C(=O)N1CCC(c1ccc(F)cc1)c1ccco1 (stereo not given)	C2C12 statin 76.8 (no result: FGF22 binding, SIRT5 block, Ecoli rRNA inh, FN deposition inh, E-sel inducer)
C[C@@H]1CN([C@H](C)CO)C(=O)c2cc(NC(=O)c3ccncc3)ccc2O[C@@H](C)CCCCO[C@H]1CN(C)Cc1ccc(C(=O)O)cc1	none (no result: C2C12 statin, FN deposition inh)
O=C(COc1ccc2c3c(c(=O)oc2c1)CCC3)NC1CCN(Cc2ccccc2)CC1	Ecoli rRNA inh -29.2 (no result: E-sel inducer)
O=C(/C=C/c1cccc([N+](=O)[O-])c1)N1CCN(c2ccc(F)cc2)CC1	none (no result: FGF22 binding, SIRT5 block, C2C12 statin, Ecoli rRNA inh)
Cc1ccc(-c2cnc3c(c2)C(=O)N([C@@H](C)CO)C[C@H](C)[C@H](CN(C)C)O3)cc1	SIRT5 block 16
CC(=O)Nc1cccc(NC(=O)c2cccc3cccnc23)c1	SIRT5 block 15.1
CC(=O)/C(C#N)=C1\NC(=O)C(Cc2ccccc2C)S1 (stereo not given)	Ecoli rRNA inh -29.8 (no result: C2C12 statin, E-sel inducer)
Cc1cc(C(=O)Nc2cccc3c2O[C@H](CN(C)Cc2ccncc2)[C@@H](C)CN([C@@H](C)CO)C3=O)n(C)n1	none (no result: FN deposition inh, E-sel inducer)
Cc1ccc(S(=O)(=O)N2CCC(=O)N([C@H](COCc3cccc(Cl)c3)Cc3ccccc3)CC2)cc1	SIRT5 block 40 (no result: C2C12 statin)
CCCNC(=O)N1CC2(CN(Cc3ccc(OC)cc3)C2)c2c(n(C)c3cc(OC)ccc23)[C@H]1CO	none (no result: SIRT5 block, C2C12 statin, FN deposition inh)
C[C@H]1CN([C@@H](C)CO)C(=O)c2cc(NC(=O)CCN3CCOCC3)ccc2O[C@H]1CN(C)S(=O)(=O)c1cccs1	none
Cc1c(Cl)c(=O)n2c(=O)c(Cl)c(C)n12	FGF22 binding 43.7 (no result: E-sel inducer)
O=C(CN=C1NS(=O)(=O)c2ccccc21)OCC(=O)c1cc(F)ccc1F	FGF22 binding 43 (no result: E-sel inducer)
CCC(=O)Oc1c(S(=O)(=O)c2ccc(C)cc2)c(C)nn1C(C)(C)C	C2C12 statin 106 (no result: FGF22 binding, SIRT5 block, Ecoli rRNA inh, FN deposition inh, E-sel inducer)
COc1ccc(S(=O)(=O)N(C)C[C@H]2OCCCC[C@@H](C)Oc3ccc(N(C)C)cc3C(=O)N([C@H](C)CO)C[C@H]2C)cc1	none (no result: FN deposition inh)
Cc1cc(NC(=O)COC(=O)CSCc2ccc(Cl)c(Cl)c2)no1	Ecoli rRNA inh -22 (no result: FN deposition inh, E-sel inducer)
O=S(=O)(c1ccccc1)c1ccc(C(F)(F)F)cn1	FGF22 binding 44 (no result: C2C12 statin)
CC(C)NC(=O)N(C)C[C@@H]1Oc2cc(-c3ccccc3F)ccc2S(=O)(=O)N([C@H](C)CO)C[C@@H]1C	none
Cc1ccc(C(=O)OCn2ncc(Cl)c(Cl)c2=O)cc1	FN deposition inh 16.9 (no result: FGF22 binding, SIRT5 block, Ecoli rRNA inh, E-sel inducer)
Cc1nc2nc(-c3ccc(F)cc3)cn2nc1C	none (no result: C2C12 statin)
O=C(C[C@H]1C[C@@H]2c3cc(NS(=O)(=O)c4ccc(F)cc4)ccc3O[C@@H]2[C@@H](CO)O1)NCc1cc(F)ccc1F	none
Cc1ccc(-n2c(-c3cccs3)nc3nc4ccccc4nc32)cc1	none (no result: SIRT5 block, C2C12 statin)
C[C@H](CO)N1C[C@H](C)[C@H](CN(C)C(=O)CCCN(C)C)OCc2cn(nn2)CCCC1=O	SIRT5 block 17.2
CCOc1ccc(/C=C/C(=O)CCC(=O)O)cc1	FGF22 binding 43 (no result: E-sel inducer)
CCN(C[C@H]1N[C@@](C)(C(=O)OC)[C@H]2C(=O)N(C)C(=O)[C@@H]12)C(=O)c1ccc(F)cc1	SIRT5 block 28
COc1cccc(CNC(=O)c2cc3c(c(-c4cccc(-c5cccc(C#N)c5)c4)n2)[C@H](CCO)N(S(=O)C(C)(C)C)C3)c1 (stereo not given in full)	E-sel inducer 48.6
Cc1cc(Br)cc2c(C(=O)NCC3CCCO3)cc(-c3cccs3)nc12 (stereo not given)	none (no result: C2C12 statin, E-sel inducer)
COCC(=O)N1[C@@H](CO)[C@@H]2c3ccccc3N(C(=O)C3CC3)C[C@@H]21	none (no result: FN deposition inh)
CN(C)CCCN(C(=O)c1ccc(S(=O)(=O)N(C)C)cc1)c1nc2cc3c(cc2s1)OCO3	FGF22 binding 43.0
CCNC(=O)[C@@H]1[C@@H](CO)[C@@H]2Cn3c(ccc(-c4cccc(OC)c4)c3=O)[C@@H]2N1Cc1nccs1	none (no result: FN deposition inh)
Cc1ccc(C(=O)N/C(=C\c2ccc3c(c2)OCO3)C(=O)Nc2ccc(C(=O)O)cc2)cc1	FGF22 binding 43 (no result: C2C12 statin, E-sel inducer)
C[C@@H]1CCCCO[C@@H](CN(C)C(=O)CCCN(C)C)[C@@H](C)CN([C@H](C)CO)C(=O)c2cc(NS(=O)(=O)c3cccs3)ccc2O1	none (no result: C2C12 statin, FN deposition inh)
Cc1ccccc1S(=O)(=O)NCC[C@@H]1CC[C@H](NS(=O)(=O)c2ccccc2C)[C@H](CO)O1	none (no result: FN deposition inh)
COc1cc(/C=C/C(=O)NC(C)C)ccc1OCc1ccccc1	none (no result: FGF22 binding, SIRT5 block, Ecoli rRNA inh, E-sel inducer)
O=C(c1ccccc1F)N1CC[C@H]2[C@H](CO)Nc3ccc(C#Cc4ccccc4)cc3[C@H]21	none
CCNC(=O)C1(C)CCCN(C(=O)c2cc3ccccc3s2)C1 (stereo not given)	none (no result: SIRT5 block, FN deposition inh)
